# Rows were chosen to be rich in hits. Some 4.1% of all compounds tested hit in one or more screens of this group.
# KCNK9 inh = KCNK9 potassium channel inhibitors, primary screen, HEK293 cells, thallium flux; Potassium channel subfamily K member 9 (Homo sapiens), Q9NPC2; B-score at 10 µM; FluxOR thallium flux fluorescence; active compounds read low; 1.2% of 310,000 active;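 active = ratio B-score over 3 SD below the library mean, with starting fluorescence within 5 SD of its mean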;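 note: negative B-score means less thallium flux so channel inhibition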
# Cl transport mod = KCC2 cotransporter modulators, thallium flux, primary screen, cell-based, HEK293 KCC2, FluoZin-2 fluorescence, MLSMR; Solute carrier family 12 member 5 (Homo sapiens), Q9H2X9; KCC2 cells, thallium flux FluoZin-2 fluorescence; B-score of Tl+ flux slope (higher = more flux/activation; lower = inhibition) at 10 µM; 2.2% of 190,000 active; AID 1456, 2008;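 active = thallium flux slope and its plate-corrected score both differing from the plate sample mean at a set confidence after two filtering rounds, in either direction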;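 note: slope of fluorescence scaled to starting intensity during 10 to 20 s after thallium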
# KCNQ1 act = potentiators or activators of KCNQ1 channel, primary screen, cell-based, thallium flux, high-throughput | 0.35% of 310,000 active | B-score at 10 µM | CHO-K1 KCNQ1, thallium flux FluxOR fluorescence; active compounds read high | AID 2648, 2010 | Potassium voltage-gated channel subfamily KQT member 1 (Homo sapiens), P51787;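 active = fluorescence ratio B-score, a plate-corrected score, at least three library SD, with initial intensity B-score within 5 SD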
#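 System: CHO-K1 cells stably expressing KCNQ1 / Medium: assay buffer for compound exposure, DMSO matched across wells / Reagent: thallium- and potassium-containing depolarizing buffer / Compound: one concentration, matched DMSO / Incubation: 20 min compound pretreatment at room temperature / Measured by: kinetic FluxOR fluorescence, 10 s baseline plus 110 s post-stimulus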
# hERG protect = hERG rescue from dofetilide block, primary screen, cell-based, CHO-hERG, FluxOR thallium flux, dofetilide IC70; dofetilide IC70 present; Voltage-gated inwardly rectifying potassium channel KCNH2 (Homo sapiens), Q12809; 0.51% of 310,000 active; activation (rescue from dofetilide block), less the hit threshold, % at 10 µM;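 active = activation above the mean of controls blocked by dofetilide plus 5 SD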;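 note: thallium influx through hERG after potassium depolarization seen as dye fluorescence rise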
# Target sequence (Q12809 whole entry, looked up): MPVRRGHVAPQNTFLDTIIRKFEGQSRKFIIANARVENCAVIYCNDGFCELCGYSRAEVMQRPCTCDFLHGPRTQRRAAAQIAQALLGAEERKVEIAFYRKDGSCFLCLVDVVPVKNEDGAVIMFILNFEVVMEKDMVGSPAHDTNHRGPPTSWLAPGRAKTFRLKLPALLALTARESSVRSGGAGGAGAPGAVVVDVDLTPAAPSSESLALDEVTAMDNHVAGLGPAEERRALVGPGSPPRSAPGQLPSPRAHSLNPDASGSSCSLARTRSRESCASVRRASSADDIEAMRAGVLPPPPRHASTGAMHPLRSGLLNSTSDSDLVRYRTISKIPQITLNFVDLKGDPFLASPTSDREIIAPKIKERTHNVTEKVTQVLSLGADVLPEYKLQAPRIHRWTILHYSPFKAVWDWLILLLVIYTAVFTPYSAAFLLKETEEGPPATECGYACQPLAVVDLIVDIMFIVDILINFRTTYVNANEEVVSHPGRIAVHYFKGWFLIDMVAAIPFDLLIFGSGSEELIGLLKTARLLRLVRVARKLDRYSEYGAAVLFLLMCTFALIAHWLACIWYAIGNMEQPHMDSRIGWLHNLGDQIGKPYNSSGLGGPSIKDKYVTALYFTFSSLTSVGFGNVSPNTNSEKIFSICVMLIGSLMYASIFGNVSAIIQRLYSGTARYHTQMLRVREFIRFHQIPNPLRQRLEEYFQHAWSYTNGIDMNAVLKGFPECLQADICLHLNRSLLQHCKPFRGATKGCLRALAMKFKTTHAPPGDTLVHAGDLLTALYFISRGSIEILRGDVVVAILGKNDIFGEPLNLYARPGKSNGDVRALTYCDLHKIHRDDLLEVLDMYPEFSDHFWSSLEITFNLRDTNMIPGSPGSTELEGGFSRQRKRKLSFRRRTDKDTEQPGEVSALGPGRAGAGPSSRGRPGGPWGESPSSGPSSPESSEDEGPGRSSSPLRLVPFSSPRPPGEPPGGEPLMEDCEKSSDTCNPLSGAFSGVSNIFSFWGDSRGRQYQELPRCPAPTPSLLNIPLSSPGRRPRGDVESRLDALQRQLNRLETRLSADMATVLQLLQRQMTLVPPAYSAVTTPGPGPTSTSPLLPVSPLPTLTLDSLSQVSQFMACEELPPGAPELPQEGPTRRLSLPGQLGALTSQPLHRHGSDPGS
# KCNK3 inh = human KCNK3 channel inhibitors, primary screen, CHO cells, FluxOR thallium flux, B-score; FluxOR fluorescence; active compounds read low; AID 602410, 2012; B-score at 10 µM; 0.84% of 340,000 active; Potassium channel subfamily K member 3 (Homo sapiens), O14649;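 active = B-score under library mean minus 4 SD, starting fluorescence ratio at most library mean plus 5 SD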;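 note: more negative B-score means stronger inhibition of thallium flux through KCNK3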
# KCNQ1 block = inhibitors of human KCNQ1 channel, primary screen, cell-based, thallium flux, high-throughput | B-score at 10 µM | 1.3% of 310,000 active | CHO-K1 KCNQ1, FluxOR thallium flux fluorescence; active compounds read high;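 active = compounds whose thallium flux B-score, printed positive for inhibition, exceeds three library SD while starting fluorescence stays within three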;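 note: channel opened by potassium depolarization with thallium stimulus after 20 min compound exposure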
# Starred values were filed as active, the others as inactive; i = inactive; / = not tested or not shown.
SMILES,KCNK9 inh,Cl transport mod,KCNQ1 act,hERG protect,KCNK3 inh,KCNQ1 block
CCN1CCN(CCCNC(=O)c2ccc(/C=C3/Sc4ccccc4N(Cc4ccccc4F)C3=O)cc2)CC1,-6.7*,-0.42,i,-34,i,7*
CN(C(=O)c1cccc(NC(=O)Cc2ccc(NC(=O)C3CCCN(C(=O)CCc4ccccc4)C3)cc2)c1)C1CCCCC1 (centres undefined),/,/,/,/,i,/
CCNc1ccc(Br)cc(C(=O)/C=C/c2c(Cl)cccc2Cl)c1=O,i,/,i,-23,-9*,6*
O=C(COc1ccccc1)NCc1nnc(SCC(=O)Nc2nccs2)n1-c1ccccc1,i,-0.097,i,-6,i,i
Clc1cccc(CSc2ncnc3c2ncn3C2CCCCO2)c1 (centres undefined),/,/,/,/,i,/
CC(Sc1ccsc1[N+](=O)[O-])C(=O)NCc1ccco1 (centres undefined),-7.7*,0.18,i,-1,i,i
CCCN(CC(=O)Nc1ccccc1OC)C(=O)c1cc(-c2cccs2)nn1-c1ccccc1,i,/,i,-19,i,i
CN(C)C(=O)CSc1cccc2cccnc12,i,8.1*,i,-6,i,i
COCCN(CCOC)Cc1c(O)ccc2c1O/C(=C\c1ccco1)C2=O,i,/,i,-26,i,11*
COCCN(CCOC)C(=O)c1ccc(NS(=O)(=O)c2ccc3c(c2)OCCO3)cc1,i,/,i,-11,i,i
O=C1CN(S(=O)(=O)c2ccc(F)cc2)c2ccccc2N1,i,/,i,-5,i,i
CC(=O)c1sc(NC(=O)c2ccc(C)c(C)c2)nc1C,i,0.36,i,-1,i,i
CCCOc1ccc(-c2c(C(=O)N/N=C/c3ccccc3OCC)nnn2-c2nonc2N)cc1,i,/,i,37*,i,i
COc1ccc(S(=O)(=O)N2CCOC2CNC(=O)C(=O)NCc2cccnc2)cc1OC (centres undefined),i,0.74,i,-10,i,i
C=C(C)CNC(=S)N/N=C1\CCCCc2ccccc21,i,11*,i,-6,i,i
CC(C)C(c1nnnn1C(C)(C)C)N1CCC(Cc2ccccc2)CC1 (centres undefined),-7.9*,0.032,i,-11,i,i
O=C(NCc1ccco1)c1ccc2c(c1)N(Cc1ccc(Cl)cc1)CCS2,-6.8*,-0.71,i,-17,i,i
O=C(CSc1ncnc2c1cnn2-c1ccccc1)Nc1ccc2c(c1)OCO2,i,/,i,-11,i,i
Oc1c(Cl)cc(Cl)cc1/C=N/c1nc(-c2ccc(Cl)cc2)cs1,i,-0.41,i,3,i,i
CC(C)CC(=O)Nc1cccc(-c2nc3ccccc3o2)c1,-7.7*,-0.52,i,-13,i,i
COC(=O)N/N=C(\C)c1cccc(C(F)(F)F)c1,i,/,i,-5,i,i
CSc1nc(N)nc(SCC(=O)C23CC4CC(CC(C4)C2)C3)c1C#N,-7.5*,0.034,i,-16,i,i
Cc1ccccc1OCCNc1cc(N2CCCCC2)ccc1[N+](=O)[O-],-7*,0.0041,i,-4,i,i
COc1ccccc1/C=C/c1nc(C#N)c(N(C)C)o1,i,/,i,-8,i,i
Fc1ccc(-n2cc(-c3ccccc3)c3c(=S)nc[nH]c32)cc1,i,/,10*,1,i,i
SMILES,KCNK9 inh,Cl transport mod,KCNQ1 act,hERG protect,KCNK3 inh,KCNQ1 block
CC(NC(=O)c1cccc(Cn2cc([N+](=O)[O-])cn2)c1)c1ccc(C(C)(C)C)cc1 (centres undefined),-7.6*,0.66,i,-4,i,i
CC(c1ccccc1C(O)(c1ccccc1)c1ccccc1)N(C)C (centres undefined),i,0.25,14*,-2,i,i
Cc1nnsc1C(=O)N1CCCC(N2CCN(c3cccc(C(F)(F)F)c3)CC2)C1 (centres undefined),i,/,i,-9,i,i
Cc1cccc2c1cnn2C(=O)CCC(=O)N1CCC(C)CC1,i,/,i,-5,i,i
COc1cccc(CNc2nc3ccc(NC(C)=O)cc3s2)c1,/,/,/,/,i,/
COCCN(C(=S)Nc1cccc(C)c1)C(C)c1cccs1 (centres undefined),i,0.036,i,-3,i,i
O=c1[nH]cc(N=Cc2cc(Cl)cc(Cl)c2O)c(=O)[nH]1,i,/,18*,2,i,i
O=C(NC1CCN(C(=O)Nc2cccc(F)c2)CC1)C1CCCCC1,i,-1.2,i,-7,i,i
CCOc1ccc2oc(C(=O)Nc3nccs3)c(C)c2c1,/,/,/,/,i,/
COc1ccc(NC(=O)c2cn(-c3ccccc3)nc2-c2cc3ccccc3o2)cc1,i,0.082,i,-5,i,7*
CC(C)C(=O)Nc1cccc(C(=O)NCCc2ccc(S(N)(=O)=O)cc2)c1,i,/,i,-10,i,i
CCCCC(CC)C(=O)Nc1ccc(C)c(O)c1 (centres undefined),-7.5*,-0.46,i,-10,i,i
O=[N+]([O-])c1ccccc1C1Nc2cccc3cccc(c23)N1,i,/,i,-11,i,6*
Cc1ccc2oc(C(=O)N3CCN(CCO)CC3)c(C)c2c1,i,/,9*,8.5*,i,i
CC1(C)CC(=O)c2sc(NC(=O)Cc3cccs3)nc2C1,i,-0.53,i,-2,i,i
CCC(C)(C(=O)NC1CCCC1)N(C(=O)Cc1cccs1)c1c(C)n(C)n(-c2ccccc2)c1=O (centres undefined),i,0.5,i,-38,i,10*
Cc1cc(/C=C(/C#N)c2nc3ccccc3[nH]2)c(C)n1-c1cccc([N+](=O)[O-])c1,i,/,i,-6,i,8*
Cc1cc(Nc2ccccc2)n(C(=O)c2ccc(Cl)cc2)n1,-6.6*,0.35,i,-7,i,i
COc1ccc(CNCC(O)(c2ccc(F)cc2)c2ccc(F)cc2)cc1OC,i,/,i,-11,i,i
Cc1ccc(S(=O)(=O)Nc2ccc(S(=O)(=O)NCC3CCCO3)cc2)cc1 (centres undefined),i,/,i,-4,i,i
